Compound activity: PubChem BioAssay, several laboratories
Shown are actives, neighbours in structure and some others; about 1.5% of the full set was active somewhere.
PG9 binder – PG9 antibody binding by small molecule; TR-FRET gp120-PG9 antibody binding; inhibition, % at 6.7 µM; 360,000 tested, 0.43% active; AID 624416; in the data active = inhibition above about 8.5%
NR1D1 modulator – Rev-erb alpha (human) modulation | activity, % at 10 µM | 370,000 tested, 0.79% active | AID 1259318 | Rev-erbα–FITC-DNA binding, fluorescence polarization, 90 min;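 active = activity above about 14%, limit read from the data; passing the limit was not always enough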;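 also: 0% = DMSO wells with 35 nM protein and 100% = DMSO wells with 750 nM protein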
Target sequence (P20393 whole entry, looked up): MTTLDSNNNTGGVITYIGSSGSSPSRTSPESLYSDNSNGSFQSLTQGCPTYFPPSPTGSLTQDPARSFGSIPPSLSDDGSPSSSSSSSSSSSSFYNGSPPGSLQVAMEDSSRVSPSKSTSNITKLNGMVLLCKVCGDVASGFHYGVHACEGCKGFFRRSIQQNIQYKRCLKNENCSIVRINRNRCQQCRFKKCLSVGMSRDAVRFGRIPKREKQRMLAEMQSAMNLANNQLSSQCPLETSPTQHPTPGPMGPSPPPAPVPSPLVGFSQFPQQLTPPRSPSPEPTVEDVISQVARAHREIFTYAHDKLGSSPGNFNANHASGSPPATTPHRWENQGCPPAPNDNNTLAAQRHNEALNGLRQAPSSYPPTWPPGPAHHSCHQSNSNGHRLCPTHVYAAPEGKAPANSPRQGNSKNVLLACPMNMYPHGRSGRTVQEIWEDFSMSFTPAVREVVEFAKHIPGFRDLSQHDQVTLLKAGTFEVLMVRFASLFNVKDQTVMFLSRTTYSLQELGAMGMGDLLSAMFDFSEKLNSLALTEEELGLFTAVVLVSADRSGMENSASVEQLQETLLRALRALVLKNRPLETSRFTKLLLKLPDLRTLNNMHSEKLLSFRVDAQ
NR2E3 ag-1 – activates human NR2E3 receptor | Q9Y5X4 | CHO-S Gal4-NCOR/VP16-NR2E3 two-hybrid, luciferase | inhibition of corepressor binding, % at 3.98 µM | 360,000 tested, 0.35% active;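 active = inhibition above the mean of all tested compounds plus 3 SD, cut at about 70% in these data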;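 also: 0% = DMSO with NR2E3 transfected cells and 100% = cells lacking NR2E3 construct; higher means lower luciferase signal from less NR2E3 corepressor binding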
NR2E3 ag-2 – activates human photoreceptor nuclear receptor NR2E3. inhibition of corepressor binding, % at 4.78 µM. AID 2300. Q9Y5X4. 320,000 tested, 0.12% active. GST-NR2E3/biotin-RetCOR TR-FRET, 1536-well;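 active = percent inhibition above the cutoff of mean plus 3 SD of all tested compounds, set per screening campaign, cut at about 20% in these data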;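 also: 0% = DMSO wells and 100% = biotin wells as full block of FRET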
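System: GST-tagged NR2E3 plus biotinylated RetCOR corepressor; Amount: 1.35 nM GST-tagged NR2E3 final; Dosing: single nominal compound dose of 4.8 µM; Schedule: 5 h incubation at 4 °C; Technique: TR-FRET with europium anti-GST and streptavidin-D2, 340 nm excitation; Controls: biotin wells as high control, 0.6% DMSO wells as low control.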
NR2E3 ag confirm – NR2E3 agonism confirmed in two-hybrid assay; inhibition, % at 3.98 µM; 2,300 tested, 51% active; AID 624378; shares compounds with NR2E3 ag-1; CHO-S mammalian two-hybrid NR2E3-NCOR, luciferase luminescence;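 active = average inhibition above a cutoff equal to the mean inhibition of all tested compounds plus one SD, cut at about 70% in these data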;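 also: 0% = DMSO in NR2E3 cells and 100% = DMSO in cells lacking NR2E3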
GAL4-VP16 luc – reduces GAL4-VP16 reporter signal in NR2E3 counterscreen. inhibition, % at 3.98 µM. 2,300 tested, 29% active. CHO-S GAL4-VP16 luciferase reporter, luminescence. shares compounds with NR2E3 ag-1;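 active = mean inhibition above a cutoff equal to the average over all tested compounds plus one standard deviation, cut at about 70% in these data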;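 also: luciferase from a UAS reporter driven by GAL4-VP16 transactivation; 0% = DMSO with VP16-transfected cells and 100% = DMSO with cells lacking VP16; higher means less reporter light so more repression of VP16 activity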
* hit, by the source's call.

Cc1ccc(S(=O)(=O)N2CCCC2c2cccc3[nH]cc(C)c23)cc1 (stereo not given) was read as NR1D1 modulator 11.
For COC(/C(=N/O)c1ccc(Cl)cc1)c1ccccc1 (stereo not given) the results were PG9 binder 1, NR1D1 modulator 5, NR2E3 ag-1 59, NR2E3 ag-2 3, NR2E3 ag confirm 83* and GAL4-VP16 luc 58.
For C=CCC1(CC=C)CCCN1C(=O)c1cc(COc2cncc(Cl)c2)on1 the results were PG9 binder -2, NR1D1 modulator 0, NR2E3 ag-1 90*, NR2E3 ag-2 0, NR2E3 ag confirm 87* and GAL4-VP16 luc 69.
For Clc1ccc(OCCN2CCN(c3ncnc4sccc34)CC2)cc1 the results were PG9 binder 1, NR1D1 modulator 6, NR2E3 ag-1 89*, NR2E3 ag-2 -2, NR2E3 ag confirm 98* and GAL4-VP16 luc 93*.
Cc1ccc2oc(=O)c3cnn(CC(=O)NCCc4ccsc4)c3c2c1 was read as PG9 binder 22*, NR1D1 modulator 10, NR2E3 ag-1 -28 and NR2E3 ag-2 -2.
`CCN(CC)c1nc2ccccc2nc1C(C#N)C(=O)NCCCOC` (stereo not given) gave PG9 binder -1, NR1D1 modulator -3, NR2E3 ag-1 3 and NR2E3 ag-2 0.
O=C(Cn1c(=O)c2cccn2c2cccnc21)NCCCN1CCN(c2ccccc2)CC1 was read as NR1D1 modulator 3.
For O=C(CCNS(=O)(=O)c1ccc(OC(F)(F)F)cc1)N1CCN(C/C=C/c2ccccc2)CC1 the results were PG9 binder -1, NR1D1 modulator -1, NR2E3 ag-1 55, NR2E3 ag-2 3, NR2E3 ag confirm 56 and GAL4-VP16 luc 45.
`CC(=O)NC(=S)Nc1ccc(-c2nc3ccc(C)cc3s2)cc1` gave PG9 binder -1, NR1D1 modulator 12, NR2E3 ag-1 -141 and NR2E3 ag-2 4.
`CC(C)(C)OC(=O)[C@H](Cc1ccccc1)NCC(=O)OCc1ccc(C(=O)NCc2ccccc2)cc1` gave NR1D1 modulator 4.
Screening CC1=C(C(=O)NC2CCCc3c2cnn3-c2cccc(C)c2C)OCCO1 (stereo not given) returned PG9 binder 1, NR1D1 modulator 3, NR2E3 ag-1 80*, NR2E3 ag-2 1, NR2E3 ag confirm 73* and GAL4-VP16 luc 67.
Screening COc1ccc(-c2cc3c(=O)n(CC(=O)NCc4cccnc4)ncn3n2)cc1 returned PG9 binder 0, NR1D1 modulator -4, NR2E3 ag-1 -62 and NR2E3 ag-2 1.
Screening COc1cc(OC)c(OC)cc1CNC(=O)c1cccc(S(=O)(=O)N2CCc3ccccc3C2)c1 returned PG9 binder 1, NR1D1 modulator -3, NR2E3 ag-1 91*, NR2E3 ag confirm 96* and GAL4-VP16 luc 81*.
`O=C(Nc1ccccc1Cc1ccccc1)c1ccccc1NS(=O)(=O)c1ccc(Cl)s1` gave PG9 binder 0, NR1D1 modulator -1, NR2E3 ag-1 98*, NR2E3 ag-2 2, NR2E3 ag confirm 98* and GAL4-VP16 luc 86*.
`O=c1cc(C(F)(F)F)nc(SC/C=C/c2ccccc2)[nH]1` gave NR2E3 ag-1 52, NR2E3 ag-2 1, NR2E3 ag confirm 77* and GAL4-VP16 luc 29.
`COC(=O)c1cc2ccsc2n1CC(=O)N1CCCc2ccccc21` gave PG9 binder -1, NR1D1 modulator 1, NR2E3 ag-1 -2 and NR2E3 ag-2 -1.
Screening CCc1ccc(CN(C)C(=O)c2cc(COc3ccc(-n4cncn4)cc3)on2)cc1 returned PG9 binder 1, NR1D1 modulator -4, NR2E3 ag-1 80*, NR2E3 ag-2 2, NR2E3 ag confirm 43 and GAL4-VP16 luc 44.
C=CC[n+]1c(-c2ccc(Cl)cc2Cl)csc1Nc1c(C)n(C)n(-c2ccccc2)c1=O was read as PG9 binder -4, NR1D1 modulator 0, NR2E3 ag-1 43 and NR2E3 ag-2 -1.
For COc1ccccc1NC(=O)c1oc2ccccc2c1NC(=O)C1CC1 the results were PG9 binder -2, NR1D1 modulator 5, NR2E3 ag-1 -43 and NR2E3 ag-2 0.
For O=S(=O)(NCCN1CCOCC1)c1ccc2ccccc2c1 the results were PG9 binder -1, NR1D1 modulator 2 and NR2E3 ag-1 26.
For CCC(=O)N1CCN(c2ccc(NC(=O)c3cc4ccccc4o3)cc2Cl)CC1 the results were PG9 binder -2, NR1D1 modulator 8, NR2E3 ag-1 21 and NR2E3 ag-2 3.
For CC(=O)c1cccc(NS(=O)(=O)c2ccc(NC(=O)N3CCCCC3)cc2)c1 the results were PG9 binder 1, NR1D1 modulator -1, NR2E3 ag-1 68, NR2E3 ag-2 -1, NR2E3 ag confirm 29 and GAL4-VP16 luc 33.
`O=Cc1ccc(O)c2ncccc12` gave NR2E3 ag-1 69, NR2E3 ag confirm -6 and GAL4-VP16 luc -1.
CCN1/C(=C\c2ccc3cc(C)ccc3[n+]2CC)Sc2cc(C)c(C)cc21 was read as PG9 binder -3, NR1D1 modulator 8, NR2E3 ag-1 85*, NR2E3 ag confirm 98* and GAL4-VP16 luc 87*.
For Cc1ccc(CSC(Nc2ccc(F)cc2)=C(C#N)C#N)cc1 the results were PG9 binder 1, NR1D1 modulator 7, NR2E3 ag-1 99*, NR2E3 ag-2 0, NR2E3 ag confirm 99* and GAL4-VP16 luc 90*.
For COc1ccc(Cc2nnc(NC(=O)c3ccc(OC)c(OC)c3)s2)cc1 the results were PG9 binder 8, NR1D1 modulator 3, NR2E3 ag-1 11 and NR2E3 ag-2 4.
For Cc1csc2c(=O)sc(NC(=O)c3ccc(F)cc3)nc12 the results were PG9 binder -3, NR1D1 modulator 3, NR2E3 ag-1 -7 and NR2E3 ag-2 4.
COc1ccc(-c2cc(=O)c3c(O)cc(O[C@@H]4O[C@H](CO[C@H]5O[C@H](C)[C@@H](O)[C@H](O)[C@@H]5O)[C@@H](O)[C@H](O)[C@H]4O)cc3o2)cc1O was read as NR1D1 modulator 4.
CCN1/C(=C/c2ccc3cc(C)ccc3[n+]2CC)Sc2ccc3sccc3c21 was read as NR2E3 ag-1 25 and NR2E3 ag-2 -6.
Screening CC(=O)c1ccc(NS(=O)(=O)c2ccc(CC(C)C)cc2)cc1 returned PG9 binder 3, NR1D1 modulator -7, NR2E3 ag-1 64, NR2E3 ag-2 -1, NR2E3 ag confirm 90* and GAL4-VP16 luc 69.
